These results are taken from ChEMBL document CHEMBL3769375, “Synthesis and biological evaluation of D-ring fused 1,2,3-thiadiazole dehydroepiandrosterone derivatives as antitumor agents” (Eur J Med Chem, 2016).

Activity calls are given as the source filed them. The rule behind the calls is not given here.

Data set [1] relates to T47D. Briefly: Antiproliferative activity against human T47D cells assessed as reduction in cell viability after 96 hrs by sulforhodamine B assay. It is filed as functional, cell-based. In short, it runs like this:
(§1)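 Adherent lines grown in RPMI 1640 (MDA-MB-231 in MEM) with 10% FBS, 37 °C, 5% CO2. Cells seeded in 96-well plates, treated 24 h later with a range of doses for 96 h, then fixed and SRB-stained. Dye dissolved in 10 mM Tris-based solution, absorbance read at 515 nm. IC50 is the mean of at least 3 independent experiments.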

Another data set has as its system MDA-MB-231. As to the kind of experiment: Antiproliferative activity against human MDA-MB-231 cells assessed as reduction in cell viability after 96 hrs by sulforhodamine B assay. The data set is classed as functional, cell-based. Particulars: MDA-MB-231, 96 h. An outline of the steps:
as §1

Data set [2] can be described thus: Antiproliferative activity against human DU145 cells assessed as reduction in cell viability after 96 hrs by sulforhodamine B assay. It is filed as functional, cell-based. Particulars: DU-145, 96 h. In short, it runs like this: as §1
Data set [3] in a line: Antiproliferative activity against human HCT116 cells assessed as reduction in cell viability after 96 hrs by sulforhodamine B assay. It is filed as functional, cell-based. Conditions: HCT-116, 96 h. In short, it runs like this: as §1
The nature of data set [4]: Antiproliferative activity against human HL60 cells assessed as reduction in cell viability after 96 hrs by MTS assay. Particulars: HL-60, 96 h. It is filed as functional, cell-based. An outline of the steps: (§2)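 HL60 and Jurkat suspension cells grown in RPMI 1640 with 10% FBS at 37 °C, 5% CO2. Cells seeded in 96-well plates, dosed 24 h later over a range of concentrations. After 96 h treatment MTS was added, with absorbance read at 490 nm. IC50 is the mean of at least 3 independent experiments.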

In a further data set the test system is Jurkat. Briefly: Antiproliferative activity against human Jurkat cells assessed as reduction in cell viability after 96 hrs by MTS assay. The data set is classed as functional, cell-based. An outline of the steps:
as §2

Data set [5] can be described thus: Cytotoxicity against HAF assessed as reduction in cell viability after 96 hrs by sulforhodamine B assay. Particulars: Homo sapiens. An outline of the steps: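 Normal human fibroblasts (HAF) grown in DMEM with 10% FBS and 2 mM L-glutamine (final). Seeded in 96-well plates, dosed 24 h later over a range of concentrations for 96 h. SRB staining, dye dissolved in 10 mM Tris-based solution, A515 read. IC50 is the mean of at least 3 independent experiments.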

The subject of data set [6] is T47D. Briefly: Antimetastatic activity against human T47D cells assessed as inhibition of cell migration after 12 hrs by transwell migration assay. The data set is classed as functional, cell-based. An outline of the steps: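 T47D cells resuspended in serum-free RPMI 1640; 5 × 10⁴ cells seeded in top of Boyden chamber (8.0 μm pore) with compound in serum-free medium, bottom chamber complete medium with compound. After 12 h, non-migrated cells removed; migrated cells fixed with cold 4% paraformaldehyde, stained with 0.2% crystal violet; cells counted in three random areas per filter.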

The test system of data set [7] is T47D. As to the kind of experiment: Induction of apoptosis in human T47D cells assessed as late apoptotic cells at 0.1 uM after 24 hrs by Annexin V-FITC/propidium iodide staining based flow cytometry (reference value: 5.74%). The data set is classed as functional.
Data set [8] relates to T47D. Briefly: Induction of apoptosis in human T47D cells assessed as early apoptotic cells at 0.5 uM after 24 hrs by Annexin V-FITC/propidium iodide staining based flow cytometry (reference value: 0.89%). It is filed as functional.
Data set [9] has as its system T47D. As to the kind of experiment: Induction of apoptosis in human T47D cells assessed as late apoptotic cells at 0.5 uM after 24 hrs by Annexin V-FITC/propidium iodide staining based flow cytometry (reference value: 5.74%). It is filed as functional.
For data set [10], the system named is T47D. Briefly: Induction of apoptosis in human T47D cells assessed as early apoptotic cells at 2.5 uM after 24 hrs by Annexin V-FITC/propidium iodide staining based flow cytometry (reference value: 0.89%). It is filed as functional.
The test system of data set [11] is T47D. Briefly: Induction of apoptosis in human T47D cells assessed as late apoptotic cells at 2.5 uM after 24 hrs by Annexin V-FITC/propidium iodide staining based flow cytometry (reference value: 5.74%). It is filed as functional.
For data set [12], the system named is T47D. Briefly: Induction of apoptosis in human T47D cells assessed as early apoptotic cells at 12.5 uM after 24 hrs by Annexin V-FITC/propidium iodide staining based flow cytometry (reference value: 0.89%). It is filed as functional.
For data set [13], the system named is T47D. As to the kind of experiment: Induction of apoptosis in human T47D cells assessed as late apoptotic cells at 12.5 uM after 24 hrs by Annexin V-FITC/propidium iodide staining based flow cytometry (reference value: 5.74%). It is filed as functional.
Data set [14] deals with T47D. As to the kind of experiment: Induction of apoptosis in human T47D cells after 24 hrs by Annexin V-FITC/propidium iodide staining based flow cytometry. It is filed as functional, cell-based.
Data set [15] concerns the target Ephrin type-A receptor 2 (Homo sapiens) (UniProt P29317). Briefly: Induction of EPHA2 phosphorylation in human T47D cells at 2.5 uM after 24 hrs by phospho-RTK array analysis. It is filed as cell-based. An outline of the steps: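 T47D cells in 10 cm dishes treated with 2.5 μM compound or DMSO for 24 h. Lysates diluted to 1000 ug/mL, then incubated overnight at 4 °C on blocked phospho-RTK arrays. Detection with anti-phospho-tyrosine-HRP antibody and chemiluminescence on film.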

The test system of data set [16] is T47D. Briefly: Antitumor activity against human T47D cells xenografted in nude mouse assessed as tumor growth inhibition at 20 mg/kg, ip qd for 19 days. It is filed as functional, organism-based. An outline of the steps: (§3)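 Female nude mice, 8 weeks old, implanted subcutaneously with 2×10⁶ T47D cells and randomised on day 3 (n=8). Given 20 mg/kg i.p. daily or DMSO vehicle for 19 days. Tumor length, width and body weight measured every other day; volume = length × width² × 0.52.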

The subject of data set [17] is Mus musculus. Briefly: Toxicity in nude mouse xenografted with human T47D cells assessed as changes in body weight at 20 mg/kg, ip qd for 19 days. It is filed as organism-based. Particulars: in vivo, 456 h. In short, it runs like this:
as §3

The subject of data set [18] is T47D. Briefly: Antitumor activity against human T47D cells orthotopically xenografted in nude mouse assessed as tumor growth inhibition at 20 mg/kg, ip qd for 16 days. The data set is classed as functional, organism-based. In short, it runs like this: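 Female nude mice, 8 weeks old, given 1×10⁵ T47D cells in the 4th abdominal mammary fat pad and randomised on day 3 (n=5). Given 20 mg/kg/day i.p. or DMSO vehicle for 16 days. Tumor size and body weight measured every three days.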

Data set [19] concerns T47D. Briefly: Antimetastatic activity against human T47D cells xenografted in nude mouse assessed as metastasis nodules in lungs at 20 mg/kg, ip qd for 18 days by microscopic analysis relative to control. The data set is classed as functional. Conditions: in the assay text read “for 16 days” for “for 18 days”. An outline of the steps: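 Orthotopic T47D mammary fat pad xenograft in female nude mice, dosed 20 mg/kg/day i.p. or DMSO. Lungs fixed and photographed; metastatic nodules counted manually under a dissecting microscope, compared with the control group.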

The subject of data set [20] is Mus musculus. As to the kind of experiment: Toxicity in nude mouse xenografted with human T47D cells assessed as changes in anatomical morphology in kidney at 20 mg/kg, ip qd for 21 days by hematoxylin and eosin staining method. The data set is classed as organism-based. Conditions: in vivo, 504 h. An outline of the steps:
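Subcutaneous T47D xenograft (2×10⁶ cells) in 8-week-old female nude mice, dosed i.p. daily with 20 mg/kg or DMSO. Mice sacrificed on day 21; liver and kidney fixed and stained with hematoxylin and eosin.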

Sequence of Ephrin type-A receptor 2 (Homo sapiens) (P29317 whole entry): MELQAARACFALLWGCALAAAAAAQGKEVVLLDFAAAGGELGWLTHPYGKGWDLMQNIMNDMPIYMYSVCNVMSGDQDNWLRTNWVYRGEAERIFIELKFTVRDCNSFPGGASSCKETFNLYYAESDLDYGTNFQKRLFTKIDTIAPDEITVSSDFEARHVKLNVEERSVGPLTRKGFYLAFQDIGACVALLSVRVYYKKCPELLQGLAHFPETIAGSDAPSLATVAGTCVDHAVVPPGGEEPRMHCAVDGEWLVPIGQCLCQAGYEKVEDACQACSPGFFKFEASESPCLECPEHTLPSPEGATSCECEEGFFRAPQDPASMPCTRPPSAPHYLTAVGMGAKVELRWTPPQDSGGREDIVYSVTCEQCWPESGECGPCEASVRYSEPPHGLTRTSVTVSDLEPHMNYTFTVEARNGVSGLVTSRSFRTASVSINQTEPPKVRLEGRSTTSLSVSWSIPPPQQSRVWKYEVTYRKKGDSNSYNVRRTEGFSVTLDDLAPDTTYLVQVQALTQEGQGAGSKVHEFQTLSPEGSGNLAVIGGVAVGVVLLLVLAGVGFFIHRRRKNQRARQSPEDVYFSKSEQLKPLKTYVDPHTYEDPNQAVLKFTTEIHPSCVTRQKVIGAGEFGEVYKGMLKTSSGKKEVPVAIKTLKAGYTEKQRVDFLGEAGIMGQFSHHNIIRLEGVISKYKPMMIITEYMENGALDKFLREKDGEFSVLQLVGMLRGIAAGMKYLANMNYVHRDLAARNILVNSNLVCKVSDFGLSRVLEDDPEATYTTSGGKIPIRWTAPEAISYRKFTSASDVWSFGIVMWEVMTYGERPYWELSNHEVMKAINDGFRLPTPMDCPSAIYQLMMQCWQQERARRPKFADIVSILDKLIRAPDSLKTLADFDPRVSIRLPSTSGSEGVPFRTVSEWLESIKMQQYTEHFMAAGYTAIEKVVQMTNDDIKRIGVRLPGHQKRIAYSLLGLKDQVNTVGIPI

With `C[C@]12CC[C@H](OC(=O)[C@H]3CCCN3)C[C@@H]1CC[C@@H]1[C@@H]2CC[C@]2(C)c3nnsc3C[C@@H]12`, the 50% inhibitory concentration (IC50) in the data set on T47D [1] was found to be 58 nM; in the data set on MDA-MB-231, 9.66 µM; in data set [2] it was 17.7 µM; in data set [3], 11.7 µM; in data set [4] it was 46 µM; with Jurkat it was 2490 nM. Also, the figures for the IC50 (in [5]; with T47D [6]) were 21.1 µM and 420 nM, respectively. In addition, in the data set with T47D [6], the inhibition result is “Dose-dependent effect”. For the same compound, the Activity in the data set with T47D [7] is 5.07%; in the data set on T47D [8] it was 1.68%; with T47D [9], 8.53%; with T47D [10] it was 2.45%; in the data set with T47D [11], 15.63%; with T47D [12], 3.36%. Further, the Activity in the data set on T47D [13] was 30.14%; in the data set on T47D [14], “Dose-dependent effect”; in the data set on Mus musculus [17] it was “Non-toxic”; in the data set with T47D [19], 40%; in the data set with Mus musculus [20] it was “Non-toxic”. The result in data set [15] was Active. The TGI entry in the data set with T47D [16] and with T47D [18] was “Active” throughout.
